Fewer inactive variants are shown than the library holds.
B1: tRNA (parent)
chain: GUUCCGUUGGCGUAAUGGUAACGCGUCUCCCUCCUAAGGAGAAGACUGCGGGUUCGAGUCCCGUACGGAACG

Variants of: B1
Assay: yeast fitness relative to wild type (ratio to wild type); higher = fitter; tRNA-Arg(CCU), competitive growth, 37 C, YPD
In short: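 Amplicons of the tRNA-Arg(CCU) gene were sequenced, 100-nucleotide paired-end, from the start population and from each end population of a pooled yeast competition. The competition, in six parallel replicates, lasted 24 hours in YPD at 37°C. Fitness relative to wild type was calculated from changes in genotype frequencies. Genotypes had to have ≥ 100 starting reads, and estimates < 0.5 were set to 0.5.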
Work on C29G G44C yielded a yeast fitness of 0.755.
For C29G U35A A36C A65G C66G, the yeast fitness was at most 0.5.
C29G A43G C49G showed a yeast fitness of 0.532.
With C29A G48A G50A C66U the yeast fitness was at most 0.5.
Work on C29G C30G A57U A70G yielded a yeast fitness of 0.503.
C29A U32C C49A gave a yeast fitness of at most 0.5.
Variant C29U C30G A70C has a yeast fitness of 0.536.
Work on C29G G44A U64G yielded a yeast fitness of at most 0.5.
Variant C29U C30A A45C has a yeast fitness of 0.563.
Variant C29G C34U G63A G67A A69G has a yeast fitness of at most 0.5.
In the case of C29U C31U U54G, the yeast fitness is reported as 0.522.
C29G A43C G67C gave a yeast fitness of 0.654.
C29U A36G showed a yeast fitness of 0.842.
For C29U A36C, the yeast fitness was 0.531.
C29U A36U showed a yeast fitness of 0.567.
C29G A37G A45U G68C showed a yeast fitness of at most 0.5.
C29G C34A A37G C60A gave a yeast fitness of at most 0.5.
C29A U32C showed a yeast fitness of 0.618.
For C29G C33U U47A G58A, the yeast fitness was at most 0.5.
For C29U A42U C61U C66A, the yeast fitness was at most 0.5.
For C29G G48C C49U C61A, the yeast fitness was at most 0.5.
With C29G C31U A43C G44C G68C the yeast fitness was at most 0.5.
With C29A U35G C55G G68A A69C the yeast fitness was at most 0.5.
C29U A42C A45C G50A gave a yeast fitness of at most 0.5.
C29G A43C showed a yeast fitness of 0.661.
For C29G A43G, the yeast fitness was 0.785.
With C29G C49A C60A the yeast fitness was 0.572.
Work on C29A G50C A70U yielded a yeast fitness of at most 0.5.
For C29A U32A A45C A65C, the yeast fitness was 0.651.
Work on C29G U59C yielded a yeast fitness of 0.606.
With C29G C31A the yeast fitness was 0.511.
C29G C31G gave a yeast fitness of 0.695.
Variant C29G C31U has a yeast fitness of 0.68.
With C29G G67C the yeast fitness was 0.667.
Work on C29U A40U G56C A69C yielded a yeast fitness of 0.519.
Variant C29G C30G C49A has a yeast fitness of 0.839.
Work on C29A G41A yielded a yeast fitness of 0.551.
For C29G G41C A57U, the yeast fitness was at most 0.5.
With C29A G38A the yeast fitness was 0.764.
In the case of C29G A40C, the yeast fitness is reported as 0.685.
Work on C29G A40U yielded a yeast fitness of 0.555.
C29G C33G A42C gave a yeast fitness of 0.54.
In the case of C29U C33A C34U C46G C66U, the yeast fitness is reported as 0.56.
With C29G A45C A70G the yeast fitness was 0.573.
Variant C29G G50A A65U has a yeast fitness of at most 0.5.
C29U A37G G48A G68C A69U gave a yeast fitness of 0.662.
In the case of C29A G44C G67A, the yeast fitness is reported as at most 0.5.
For C29A G56C, the yeast fitness was at most 0.5.
In the case of C29A G56A, the yeast fitness is reported as 0.794.
C29U A45U C61U gave a yeast fitness of 0.644.
In the case of C29A G51A, the yeast fitness is reported as 0.544.
With C29A G51C the yeast fitness was at most 0.5.
For C29G U32G G38A U53C A57U C62U, the yeast fitness was at most 0.5.
Variant C29U A40G U47A has a yeast fitness of 0.582.
In the case of C29U A37G C49U, the yeast fitness is reported as 0.613.
Variant C29G C30G U32C A36U has a yeast fitness of 0.524.
C29U A37C A40G A42U showed a yeast fitness of at most 0.5.
Work on C29G A43U C46U yielded a yeast fitness of at most 0.5.
For C29G U47G G63A A70U, the yeast fitness was at most 0.5.
C29G G44C C49G C61G showed a yeast fitness of at most 0.5.
C29G C55A U64A A65C showed a yeast fitness of at most 0.5.
Work on C29G C55U yielded a yeast fitness of at most 0.5.
With C29G C30G C34G C60A G67C the yeast fitness was at most 0.5.
C29U A43U C46A G50A C61G G68A showed a yeast fitness of at most 0.5.
With C29G A36U A45U C55A the yeast fitness was at most 0.5.
Variant C29U C31U A70G has a yeast fitness of 0.726.
C29A U32C A42U C66A A69C showed a yeast fitness of at most 0.5.
With C29U A36C C46U U53A the yeast fitness was at most 0.5.
C29G G68A gave a yeast fitness of 0.595.
With C29A U64C the yeast fitness was 0.632.
C29G C61G C66G showed a yeast fitness of 0.558.
For C29A G68C, the yeast fitness was 0.621.
C29A G68U showed a yeast fitness of 0.721.
For C29G A45C G52A, the yeast fitness was at most 0.5.
Work on C29G C33G A42C G48A yielded a yeast fitness of 0.777.
C29A U54A A57U showed a yeast fitness of 0.535.
Work on C29G C34G C46A U53A C61U yielded a yeast fitness of 0.544.
C29G A42G U64G gave a yeast fitness of at most 0.5.
With C29U A42C the yeast fitness was 0.676.
C29U A42U showed a yeast fitness of 0.769.
Work on C29U A42G yielded a yeast fitness of 0.975.
Work on C29G G50C U53C yielded a yeast fitness of at most 0.5.
With C29G C33G A43U the yeast fitness was at most 0.5.
With C29G A36G A43U C66A the yeast fitness was at most 0.5.
C29U A36C A43C C60A gave a yeast fitness of at most 0.5.
With C29G C30U C31G C49U G50C the yeast fitness was at most 0.5.
Variant C29U A57U C62A has a yeast fitness of at most 0.5.
With C29G G48A A69U the yeast fitness was 0.542.
Variant C29G G44A A57U has a yeast fitness of 0.553.
For C29G C46G, the yeast fitness was 0.687.
C29U C31G A37C G50A showed a yeast fitness of at most 0.5.
Variant C29U A36C G48A G50C has a yeast fitness of at most 0.5.
Work on C29G U32C A36U C61G yielded a yeast fitness of at most 0.5.
Variant C29G C30G U32C A36U C60U C61U has a yeast fitness of 0.566.
For C29G C61U, the yeast fitness was 0.685.
For C29G C61G, the yeast fitness was 0.54.
In the case of C29G G50C, the yeast fitness is reported as 0.607.
Variant C29G G63C A70U has a yeast fitness of at most 0.5.
For C29G C31G A37C C66A, the yeast fitness was 0.575.
With C29G C34A C60A A69C the yeast fitness was at most 0.5.
C29G A43C G51C A57C gave a yeast fitness of at most 0.5.
With C29G A43G U47A the yeast fitness was at most 0.5.
For C29G G56A, the yeast fitness was 0.632.
With C29U C33A G63C A65C C66A the yeast fitness was at most 0.5.
C29G G50C C55U gave a yeast fitness of at most 0.5.
In the case of C29A G41A A43C A70C, the yeast fitness is reported as at most 0.5.
In the case of C29U C33U, the yeast fitness is reported as 0.826.
Variant C29A G48A has a yeast fitness of 0.688.
C29A G48C gave a yeast fitness of 0.613.
Variant C29G C33U U47A C61U A69C has a yeast fitness of at most 0.5.
C29A G39C gave a yeast fitness of 0.817.
C29G C31A A42C G67C showed a yeast fitness of 0.606.
With C29G G48A C49U the yeast fitness was at most 0.5.
In the case of C29U C30U U32C C55G G58A U64A, the yeast fitness is reported as at most 0.5.
Work on C29U C31G G44C yielded a yeast fitness of at most 0.5.
With C29G U35C A45U C60G G63C the yeast fitness was 0.669.
For C29G C49U G68A, the yeast fitness was at most 0.5.
C29U A37G A65U gave a yeast fitness of at most 0.5.
In the case of C29A U35A G67C, the yeast fitness is reported as at most 0.5.
C29G C62U gave a yeast fitness of 0.721.
C29G C62A gave a yeast fitness of 0.506.
With C29U A42U U64C C66U A69U the yeast fitness was at most 0.5.
With C29G U32C C46U the yeast fitness was at most 0.5.
For C29U A37C A65C, the yeast fitness was at most 0.5.
C29G A57C U59G gave a yeast fitness of at most 0.5.
Work on C29G C31U A43C G44C A65U yielded a yeast fitness of 0.517.
In the case of C29G A36G C66G, the yeast fitness is reported as at most 0.5.
In the case of C29G C34U G38C C55A, the yeast fitness is reported as at most 0.5.
With C29G C31A G67A the yeast fitness was 0.56.
C29U C33A C34U C46G G52C gave a yeast fitness of at most 0.5.
C29G C55A A65G showed a yeast fitness of at most 0.5.
Variant C29G A36G A40U has a yeast fitness of at most 0.5.
With C29A U35A A70U the yeast fitness was 0.716.
C29G C33U A45U showed a yeast fitness of at most 0.5.
C29G A43U C46G C62A showed a yeast fitness of at most 0.5.
C29U C31U U59C C66U A70C showed a yeast fitness of 0.55.
Work on C29G A37U G52A yielded a yeast fitness of 0.546.
Variant C29G C46A U59C has a yeast fitness of 0.546.
C29U C30U C31G C34G A37C A45G showed a yeast fitness of at most 0.5.
For C29G C33U A65C, the yeast fitness was 0.554.
For C29A G56C C61A, the yeast fitness was at most 0.5.
C29G U32G G38A U53C C66U showed a yeast fitness of at most 0.5.
Variant C29G G56A A69U has a yeast fitness of at most 0.5.
In the case of C29U A36U C66U G67A, the yeast fitness is reported as 0.527.
With C29G U32G G38A U53C the yeast fitness was 0.566.
C29A U53A gave a yeast fitness of 0.51.
In the case of C29G A43U C66U, the yeast fitness is reported as at most 0.5.
In the case of C29G U54A, the yeast fitness is reported as at most 0.5.
C29G U54G showed a yeast fitness of 0.563.
For C29U C31U G67U, the yeast fitness was 0.593.
With C29G C34A G39C the yeast fitness was at most 0.5.
Work on C29U C31A A69U yielded a yeast fitness of 0.627.
C29G C55G A57G A70C gave a yeast fitness of at most 0.5.
C29U A40U A57G U64C showed a yeast fitness of at most 0.5.
C29U A37C C55A G58A showed a yeast fitness of at most 0.5.
With C29G C30U C46U G48A the yeast fitness was at most 0.5.
Variant C29G C34A C60A has a yeast fitness of at most 0.5.
In the case of C29G U47A U59A A69G, the yeast fitness is reported as at most 0.5.
C29U C33G G44C showed a yeast fitness of at most 0.5.
C29G A36U C46G gave a yeast fitness of 0.755.
Work on C29U A40C G56C C61G C62G G68C yielded a yeast fitness of at most 0.5.
C29G C55G A57G gave a yeast fitness of 0.593.
Work on C29A G39C A57G C61U C66U yielded a yeast fitness of 0.561.
Variant C29G U35G C62U A69U has a yeast fitness of at most 0.5.
Work on C29A G48C A70G yielded a yeast fitness of 0.54.
Variant C29G A43U A70U has a yeast fitness of 0.563.
With C29U C30U C61A the yeast fitness was at most 0.5.

Reference: the RNAGym collection of RNA variant scans (doi:10.1126/science.aae0568)
